What was measured:
[1] = Induction of nitric oxide release in potassium phosphate buffer at pH 7.4 at 0.1 mM after 15 mins by Griess assay; type: physicochemical; details: pH 7.4, 0.25 h, 100 µM
Method in brief: (§1)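 Compound (0.1 mM) in PBS pH 7.4 containing 2% DMSO and 5.0 mM L-cysteine was held at 37 °C for 15–300 min. Samples were taken every 15 min up to 120 min, then every 30 min. Each sample was reacted with Griess reagent for 10 min at 37 °C and absorbance read at 540 nm. Nitrite was quantified from a nitrite standard curve. Means reported; intra-group variation <10%.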

[2] = Antiplatelet activity in rabbit platelet-rich plasma assessed as inhibition of ADP-induced platelet aggregation at 0.1 mM preincubated for 5 mins followed by addition of ADP measured within 5 mins by Borns turbidimetric method; type: functional; details: Oryctolagus cuniculus
Method in brief: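 Rabbit carotid blood was citrated (3.8%, 9:1). PRP was obtained at 500 g for 10 min and PPP at 3000 g for 10 min. PRP was preincubated in duplicate for 5 min at 37 °C with 0.1 mM compound, plus carboxy-PTIO or BSS where indicated. ADP was then added and maximal light transmission recorded within 5 min, within 3 h of blood collection. Inhibition % was calculated versus control. Mean ± SD of three independent experiments.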

[3] = Induction of nitric oxide release in potassium phosphate buffer at pH 7.4 at 0.1 mM after 45 mins by Griess assay; type: physicochemical; details: pH 7.4, 0.75 h, 100 µM; method in brief: as §1
Liver [4] = assay: Induction of hydrogen sulfide release in rat liver homogenate at 100 uM after 90 mins by microplate reader method (reference value: 1.03 to 1.21%); type: functional, tissue-based
Method in brief: (§2)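 Compound was incubated at 37 °C for 0–90 min with fresh rat liver homogenate. The reaction was stopped with 1% zinc acetate and 10% trichloroacetic acid. N,N-dimethyl-p-phenylenediamine sulfate in 7.2 M HCl and FeCl3 in 1.2 M HCl were added, and absorbance was read at 670 nm after 10 min. Values were calculated against an NaHS standard curve as cumulative % conversion to H2S, n = 6.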

[5] = Induction of nitric oxide release in potassium phosphate buffer at pH 7.4 at 0.1 mM after 30 mins by Griess assay; type: physicochemical; details: pH 7.4, 0.5 h, 100 µM; method in brief: as §1
[6] = Antiplatelet activity in rabbit platelet-rich plasma assessed as inhibition of ADP-induced platelet aggregation preincubated for 5 mins followed by addition of ADP measured within 5 mins by Borns turbidimetric method; type: functional; details: Oryctolagus cuniculus
Method in brief: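 Platelet-rich plasma from citrated rabbit carotid blood was preincubated in duplicate at 37 °C for 5 min with compound at 0.1, 0.2, 0.4, 0.8 or 1.6 mM. ADP-induced aggregation was then recorded turbidimetrically, as maximal light transmission within 5 min. Inhibition was calculated versus vehicle control, and IC50 values were derived. Mean ± SD, n = 6, ANOVA/Tukey.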

[7] = Induction of nitric oxide release in potassium phosphate buffer at pH 7.4 at 0.1 mM after 105 mins by Griess assay; type: physicochemical; details: pH 7.4, 1.75 h, 100 µM; method in brief: as §1
[8] = Induction of nitric oxide release in potassium phosphate buffer at pH 7.4 at 0.1 mM after 75 mins by Griess assay; type: physicochemical; details: pH 7.4, 1.25 h, 100 µM; method in brief: as §1
[9] = Induction of nitric oxide release in potassium phosphate buffer at pH 7.4 at 0.1 mM after 300 mins by Griess assay; type: physicochemical; details: pH 7.4, 5 h, 100 µM; method in brief: as §1
[10] = Induction of nitric oxide release in potassium phosphate buffer at pH 7.4 at 0.1 mM after 150 mins by Griess assay; type: physicochemical; details: pH 7.4, 2.5 h, 100 µM; method in brief: as §1
[11] = Induction of nitric oxide release in potassium phosphate buffer at pH 7.4 at 0.1 mM after 120 mins by Griess assay; type: physicochemical; details: pH 7.4, 2 h, 100 µM; method in brief: as §1
Liver [12] = assay: Induction of hydrogen sulfide release in rat liver homogenate at 100 uM after 15 mins by microplate reader method (reference value: 1.03 to 1.21%); type: functional, tissue-based; method in brief: as §2
[13] = Induction of nitric oxide release in potassium phosphate buffer at pH 7.4 at 0.1 mM after 60 mins by Griess assay; type: physicochemical; details: pH 7.4, 1 h, 100 µM; method in brief: as §1
[14] = Induction of nitric oxide release in potassium phosphate buffer at pH 7.4 at 0.1 mM after 240 mins by Griess assay; type: physicochemical; details: pH 7.4, 4 h, 100 µM; method in brief: as §1
Liver [15] = assay: Induction of hydrogen sulfide release in rat liver homogenate at 100 uM after 30 mins by microplate reader method (reference value: 1.03 to 1.21%); type: functional, tissue-based; method in brief: as §2
[16] = Induction of nitric oxide release in potassium phosphate buffer at pH 7.4 at 0.1 mM after 90 mins by Griess assay; type: physicochemical; details: pH 7.4, 1.5 h, 100 µM; method in brief: as §1
[17] = Induction of nitric oxide release in potassium phosphate buffer at pH 7.4 at 0.1 mM after 180 mins by Griess assay; type: physicochemical; details: pH 7.4, 3 h, 100 µM; method in brief: as §1
Liver [18] = assay: Induction of hydrogen sulfide release in rat liver homogenate at 100 uM after 60 mins by microplate reader method (reference value: 1.03 to 1.21%); type: functional, tissue-based; method in brief: as §2

Activity [1] [µM]	Activity [3] [µM]	Activity [5] [µM]	IC50 [6] [µM]	Activity [7] [µM]	Activity [8] [µM]	Activity [9] [µM]	Activity [10] [µM]	Activity [11] [µM]	Activity [13] [µM]	Activity [14] [µM]	Activity [16] [µM]	Activity [17] [µM]	SMILES	inhibition at 100 µM [2] [%]	Activity (Liver [4]) [%]	Activity (Liver [12]) [%]	Activity (Liver [15]) [%]	Activity (Liver [18]) [%]
2.37	5.98	4.21	210	8.64	7.84	9.57	9.25	8.76	6.58	9.44	8.14	9.29	CCCCC(OC(=O)CN1CCN(CCOc2ccc(-c3cc(=S)ss3)cc2)CC1)c1ccccc1C(=O)Oc1ccc(/C=C/C(=O)OCCCCCCO[N+](=O)[O-])cc1OC (racemic)	19.7	3.82	2.62	2.83	3.74
													CCCCC(OC(=O)CN1CCN(CCCOc2ccc(-c3cc(=S)ss3)cc2)CC1)c1ccccc1C(=O)Oc1ccc(/C=C/C(=O)OCCO[N+](=O)[O-])cc1OC (racemic)	19.7				
													S=c1cc(-c2ccc(OCCCCCN3CCNCC3)cc2)ss1	16.8				
													CCCCC(OC(=O)CN1CCN(CCCCCOc2ccc(-c3cc(=S)ss3)cc2)CC1)c1ccccc1C(=O)Oc1ccc(/C=C/C(=O)OCCCCCCO[N+](=O)[O-])cc1OC (racemic)	19.7				
													CCCCC(OC(=O)CN1CCN(CCCCOc2ccc(-c3cc(=S)ss3)cc2)CC1)c1ccccc1C(=O)Oc1ccc(/C=C/C(=O)OCCO[N+](=O)[O-])cc1OC (racemic)	19.7				
1.45	3.09	2	390	5.1	4.4	5.56	5.46	5.3	4	5.51	4.8	5.48	CCCCC(OC(=O)CN1CCN(CCCCCCOc2ccc(-c3cc(=S)ss3)cc2)CC1)c1ccccc1C(=O)Oc1ccc(/C=C/C(=O)OCCCCO[N+](=O)[O-])cc1OC (racemic)	19.7	1.82	0.95	1.05	1.81
3.01	6.09	5.45	190	9.58	8.28	10.22	10.12	10.01	7.88	10.18	9.11	10.14	CCCCC(OC(=O)CN1CCN(CCCCCCOc2ccc(-c3cc(=S)ss3)cc2)CC1)c1ccccc1C(=O)Oc1ccc(/C=C/C(=O)OCCCCCCO[N+](=O)[O-])cc1OC (racemic)	19.7	3.32	2.53	2.83	3.3
1.17	3.26	2.24	320	4.98	4.36	5.38	5.3	5.09	4	5.33	4.68	5.31	CCCCC(OC(=O)CN1CCN(CCCCOc2ccc(-c3cc(=S)ss3)cc2)CC1)c1ccccc1C(=O)Oc1ccc(/C=C/C(=O)OCCCCCCO[N+](=O)[O-])cc1OC (racemic)	19.7	1.35	0.75	0.92	1.33
													CCCCC(OC(=O)CN1CCN(CCCCCOc2ccccc2)CC1)c1ccccc1C(=O)Oc1ccc(/C=C/C(=O)OCCO[N+](=O)[O-])cc1OC (racemic)	19.8				
													CCCCC(OC(=O)CCl)c1ccccc1C(=O)Oc1ccc(/C=C/C(=O)OCCO[N+](=O)[O-])cc1OC (racemic)	18				
													CCCCC(OC(=O)CN1CCN(CCOc2ccc(-c3cc(=S)ss3)cc2)CC1)c1ccccc1C(=O)Oc1ccc(/C=C/C(=O)OCCO[N+](=O)[O-])cc1OC (racemic)	19.7				
													CCCCC(OC(=O)CN1CCN(CCCCCOc2ccc(-c3cc(=S)ss3)cc2)CC1)c1ccccc1C(=O)Oc1ccc(/C=C/C(=O)OC)cc1OC (racemic)	27.8				
2.1	4.58	3.86	360	8.3	7.04	8.37	8.32	8.37	6.13	8.25	7.45	8.34	CCCCC(OC(=O)CN1CCN(CCCCOc2ccc(-c3cc(=S)ss3)cc2)CC1)c1ccccc1C(=O)Oc1ccc(/C=C/C(=O)OCCCCO[N+](=O)[O-])cc1OC (racemic)	19.7	2.72	1.74	1.85	2.71
1.96	4.13	3.17	430	6.41	5.53	7.51	7.28	6.88	4.98	7.51	5.97	7.47	CCCCC(OC(=O)CN1CCN(CCCCCCOc2ccc(-c3cc(=S)ss3)cc2)CC1)c1ccccc1C(=O)Oc1ccc(/C=C/C(=O)OCCO[N+](=O)[O-])cc1OC (racemic)	19.7	2.41	1.6	1.73	2.39
													CCCCC(OC(=O)CN1CCN(CCCCCOc2ccc(-c3cc(=S)ss3)cc2)CC1)c1ccccc1C(=O)Oc1ccc(/C=C/C(=O)OCCCCO[N+](=O)[O-])cc1OC (racemic)	19.7				
0.91	1.89	1.27	430	2.98	2.36	3.32	3.25	3.18	2.22	3.32	2.56	3.23	CCCCC(OC(=O)CN1CCN(CCCOc2ccc(-c3cc(=S)ss3)cc2)CC1)c1ccccc1C(=O)Oc1ccc(/C=C/C(=O)OCCCCO[N+](=O)[O-])cc1OC (racemic)	19.7	1.23	0.65	0.83	1.21
													CCCCC(OC(=O)CN1CCN(CCCOc2ccc(-c3cc(=S)ss3)cc2)CC1)c1ccccc1C(=O)Oc1ccc(/C=C/C(=O)OCCCCCCO[N+](=O)[O-])cc1OC (racemic)	19.7				
													CCCCC(OC(=O)CN1CCN(CCOc2ccc(-c3cc(=S)ss3)cc2)CC1)c1ccccc1C(=O)Oc1ccc(/C=C/C(=O)OCCCCO[N+](=O)[O-])cc1OC (racemic)	19.7				
